Results from different studies.
Lines come from different studies, so protocols differ.
PTGIR: Prostacyclin receptor (PTGIR, Homo sapiens, UniProt P43119)
MMP2: 72 kDa type IV collagenase (MMP2, Homo sapiens, UniProt P08253)
SETD7: Histone-lysine N-methyltransferase SETD7 (SETD7, Homo sapiens, UniProt Q8WTS6)

CC(C)C[C@H](NC(=O)[C@H](Cc1ccccc1)NC(=O)c1cnccn1)B(O)O — inhibition (Lysosomal protective protein (CTSA, Homo sapiens, UniProt P10619); cell-free assay; inhibitor; 33 µM): 32.4%
C#Cc1n[nH]c2c(-c3cn([C@@H](C)c4ccccn4)c(=O)[nH]c3=O)cc(F)cc12 — inhibition (Casein kinase I isoform gamma-1 (CSNK1G1, Homo sapiens, UniProt Q9HCP0); enzyme activity; inhibitor; 0.1 µM): 2.6%
Cc1ncc(C)n2nc(/C=C/c3nc(N4CCCC4)cc(N4CCOCC4)n3)nc12 — inhibition (PTGIR; cell-free assay; 10 µM): 22%
COc1ccc(S(=O)(=O)N(CC(=O)NO)CC(C)C)cc1 — inhibition (MMP2; enzyme activity; inhibitor; 10 nM): 24%
O=C(Nc1cccnn1)N1CCN([C@@H]2CCOc3cc(C(F)(F)F)ccc32)CC1 — inhibition (PTGIR; cell-free assay; 20 µM): -15%
Nc1c(S(=O)(=O)O)cc(Nc2ccc(Nc3nc(Cl)nc(Nc4cccc(S(=O)(=O)O)c4)n3)c(S(=O)(=O)O)c2)c2c1C(=O)c1ccccc1C2=O — inhibition (SETD7; cell-free assay; 10 µM): 93%
CN(C)C(=O)COC(=O)Cc1ccc(OC(=O)c2ccc(NC(=N)N)cc2)cc1 — inhibition (Ubiquitin carboxyl-terminal hydrolase isozyme L1 (UCHL1, Homo sapiens, UniProt P09936); enzyme activity; inhibitor; 10 µM): 7%
CCN(CC)CCCC[C@H](NC(=O)[C@H](CC(C)C)NC(=O)[C@H](C)NC(=O)[C@H](Cc1ccccc1)NC(=O)c1ccc(C(C)(C)C)cc1)C(=O)N[C@@H](CO)C(=O)OC — inhibition (Galanin receptor type 2 (GALR2, Homo sapiens, UniProt O43603); ligand displacement; radioligand; 10 µM): -21%
CC(C)=CCCC1(C)C=Cc2c(O)c3c(c(CC=C(C)C)c2O1)OC12C(=CC4CC1C(C)(C)OC2(C/C=C(/C)C(=O)O)C4O)C3=O (centres unmarked) — inhibition (SETD7; cell-free assay; 10 µM): 11%
Cn1cc(-c2cc(F)cc(N3CCn4c(cc5c4CCCC5)C3=O)c2CO)cc(Nc2ccc(N3CCN(C4COC4)CC3)cn2)c1=O — inhibition (G protein-coupled receptor kinase 6 (GRK6, Homo sapiens, UniProt P43250); enzyme activity; inhibitor; 0.1 µM): 4%
CCOC(=O)c1ccc(OC(=O)CCCCCNC(=N)N)cc1 — inhibition (MMP2; enzyme activity; inhibitor; 10 µM): 26%
C[C@H](C(=O)N[C@H]1COc2ccccc2[C@@H]1S(C)(=O)=O)c1ccc(F)cc1 — inhibition (Coagulation factor X (F10, Homo sapiens, UniProt P00742); enzyme activity; inhibitor; 10 µM): -3%
N=C(N)c1ccc2cc(OC(=O)c3ccc(N=C(N)N)cc3)ccc2c1 — inhibition (MMP2; enzyme activity; inhibitor; 10 µM): 0%
Cn1cc(-c2cccc(N3CCc4c(sc5c4CC(C)(C)C5)C3=O)c2CO)cc(Nc2ccncn2)c1=O — inhibition (G protein-coupled receptor kinase 5 (GRK5, Homo sapiens, UniProt P34947); enzyme activity; inhibitor; 1 µM): -5%
